Measurements reported in ChEMBL document CHEMBL1144930, “A short synthesis and biological evaluation of potent and nontoxic antimalarial bridged bicyclic beta-sulfonyl-endoperoxides” (J Med Chem, 2003).
Several values for one entry are separate records, joined by “and”; a condition that tells them apart may be missing. Equal entries are not always repeated. Activity calls are given as the source filed them. No cut-off for these calls is given here.

How the values were obtained:
[1] = In vitro antimalarial activity against chloroquine-sensitive NF54 strain of Plasmodium falciparum; type: functional
Outline: (§1)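 Run in quadruplicate with fitted concentration-response curves (R2 ≥0.985). Artemisinin was run as a concurrent control.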

Mus musculus [2] = species on record: Mus musculus; assay: Dose at which all the mice (from 4 groups) demonstarted 100% survival and normal expected body weight gain after injecting with compound for 14 days; type: functional
Outline: (§2)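 Male CD-1/ICR mice in groups of at least 4, given a single intramuscular injection into rear-limb muscle (at most 0.05 mL per site). Test articles were dissolved or suspended at 5% in sesame oil; a vehicle group was included. Doses ranged from 85 to about 400 mg/kg. Survival and body weight gain were followed for 14 days.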

Mus musculus [3] = assay: In vivo antimalarial activity in mice (Mus musculus) against chloroquine-resistant Plasmodium yoelii species. NS after subcutaneous administration; type: functional
Mus musculus [4] = assay: In vivo antimalarial activity in mice (Mus musculus) against chloroquine-sensitive Plasmodium berghei N after oral administration; type: functional
Mus musculus [5] = assay: In vivo antimalarial activity in mice (Mus musculus) against chloroquine-sensitive Plasmodium berghei N after subcutaneous administration; type: functional
[6] = In vitro antimalarial activity against chloroquine-sensitive NF54 strain of Plasmodium falciparum (Experiment 1); type: functional; outline: as §1
[7] = In vitro antimalarial activity against chloroquine-sensitive NF54 strain of Plasmodium falciparum (Experiment 2); type: functional; outline: as §1
Mus musculus [8] = species on record: Mus musculus; assay: Dose at which two mice demonstarted 100% survival and normal expected body weight gain after injecting with compound for 14 days; type: functional; outline: as §2
Mus musculus [9] = assay: In vivo antimalarial activity in mice (Mus musculus) against chloroquine-resistant Plasmodium yoelii species. NS after subcutaneous administration; NA means Inactive at 30 mg/kg/day; type: functional, organism-based
Mus musculus [10] = assay: Number of mice survived in a group of 18 mice after injecting single intraperitoneal dose of 1000 mg/kg (single dose of 250 mg/kg did not cause mice mortality); type: functional
Outline: (§3)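 Male CD-1 mice in groups of 18 received a single intraperitoneal dose (250, 500 or 1000 mg/kg) of the reference. Survival was scored. Clinical signs such as ruffled fur, hypoactivity and hunched posture were also recorded.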

Mus musculus [11] = assay: Number of mice survived in a group of 18 mice after injecting single intraperitoneal dose of 500 mg/kg (single dose of 250 mg/kg did not cause mice mortality); type: functional; outline: as §3

## CCCCS(=O)(=O)C[C@]1(C)OOC2CC1CC(OC(=O)c1ccccc1)C2(C)O (stereo not given in full)
[1]
  IC50: 2500 nM

## CC1(OCc2ccccc2)CCC2CC1OO[C@@]2(C)CS(=O)(=O)c1ccccc1 (stereo not given in full)
Mus musculus [2]
  Dose: 380 mg/kg
Mus musculus [3]
  ED50: 1.3 mg kg-1 5day-1
  ED90: 3.8 mg kg-1 5day-1
Mus musculus [4]
  ED50: 10.5 mg kg-1 5day-1
  ED90: 115 mg kg-1 5day-1
Mus musculus [5]
  ED50: 0.8 mg kg-1 5day-1
  ED90: 1.7 mg kg-1 5day-1
[1]
  IC50: 6.5 nM

## C[C@@H]1[C@H](OCc2ccc(C(=O)O)cc2)O[C@@H]2O[C@@]3(C)CC[C@@H]4[C@@H](C)CC[C@@H]1[C@]24OO3 [ARTELINIC ACID]
Mus musculus [5]
  ED50: 6.6 mg kg-1 5day-1
  ED90: 14 mg kg-1 5day-1

## CC1(OC(=O)C(=O)N(Cc2ccccc2)Cc2ccccc2)CCC2CC1OO[C@@]2(C)CS(=O)(=O)c1ccccc1 (stereo not given in full)
[1]
  IC50: 21 nM

## C[C@@H]1CC[C@H]2[C@@H](C)C(=O)O[C@@H]3O[C@@]4(C)CC[C@@H]1[C@]32OO4 [ARTEMISININ]
Mus musculus [3]
  ED50: 5.8 mg kg-1 5day-1
  ED90: 10 mg kg-1 5day-1
Mus musculus [4]
  ED50: 5 mg kg-1 5day-1
  ED90: 14 mg kg-1 5day-1
Mus musculus [5]
  ED50: 0.95 mg kg-1 5day-1
  ED90: 2.5 mg kg-1 5day-1
[6]
  IC50: 8.7 nM
[7]
  IC50: 8.9 nM

## CC1(O)CCC2CC1OO[C@@]2(C)CSC(c1ccccc1)(c1ccccc1)c1ccccc1 (stereo not given in full)
[1]
  IC50: 150 nM

## CC(=O)CC(=O)OC1(C)CCC2CC1OO[C@]2(C)CS(=O)(=O)c1ccccc1 (stereo not given in full)
[1]
  IC50: 73 nM

## CCO[C@H]1O[C@@H]2O[C@@]3(C)CC[C@H]4[C@H](C)CC[C@@H]([C@H]1C)[C@@]24OO3 [ARTEMOTIL]
Mus musculus [8]
  Dose: 360 mg/kg
Mus musculus [5]
  ED50: 0.9 mg kg-1 5day-1
  ED90: 1.4 mg kg-1 5day-1

## CC1(O)C2CC(CC1OC(=O)c1ccccc1)[C@@](C)(CS(=O)(=O)c1ccccc1)OO2 (stereo not given in full)
[1]
  IC50: 170 nM

## CC1(OC/C=C/c2ccccc2)CCC2CC1OO[C@@]2(C)CS(=O)(=O)c1ccccc1 (stereo not given in full)
[1]
  IC50: 32 nM

## COc1ccc(COC2(C)CCC3CC2OO[C@@]3(C)CS(=O)(=O)c2ccccc2)cc1 (stereo not given in full)
Mus musculus [3]
  ED50: 4.8 mg kg-1 5day-1
  ED90: 8.3 mg kg-1 5day-1
Mus musculus [5]
  ED50: 1.3 mg kg-1 5day-1
  ED90: 2.3 mg kg-1 5day-1
[1]
  IC50: 14 nM

## CC(=O)OC1(C)CCC2CC1OO[C@@]2(C)CS(=O)(=O)c1ccccc1 (stereo in doubt; 45b)
[1]
  IC50: 18 nM

## CC1(O)CCC2CC1OO[C@]2(C)CS(=O)(=O)c1ccc(F)cc1 (stereo not given in full)
[1]
  IC50: 52 nM

## CC1(O)C2CC(C[C@H]1O)[C@@](C)(CS(=O)(=O)c1ccccc1)OO2 (stereo not given in full)
[1]
  IC50: > 2500 nM

## CC1(O)CCC2CC1OO[C@]2(C)CSC(c1ccccc1)(c1ccccc1)c1ccccc1 (stereo not given in full)
[1]
  IC50: 72 nM

## CC(C)=CCOC1(C)CCC2CC1OO[C@@]2(C)CS(=O)(=O)c1ccccc1 (stereo not given in full)
[1]
  IC50: 35 nM

## CC1(O)CCC2CC1OO[C@@]2(C)C[S+]([O-])c1ccccc1 (stereo not given in full)
[1]
  IC50: 150 nM

## CC1(O)C2CC(C[C@H]1OC(=O)c1ccccc1)[C@](C)(CS(=O)(=O)c1ccccc1)OO2 (stereo not given in full)
[1]
  IC50: 2500 nM

## CC1CCC2CC1OO[C@]2(C)CS(=O)(=O)c1ccccc1 (stereo not given in full)
[1]
  IC50: 24 nM

## CC1(O)C2CC(CC1OC(=O)c1ccccc1)[C@](C)(CS(=O)(=O)c1ccccc1)OO2 (stereo not given in full)
[1]
  IC50: > 2500 nM

## CC1CCC2CC1OO[C@@]2(C)CS(=O)(=O)c1ccccc1 (stereo not given in full)
[1]
  IC50: 17 nM

## CC1(O)CCC2CC1OO[C@]2(C)CS(=O)(=O)c1ccccc1 (stereo in doubt; 23b)
[1]
  IC50: 89 nM

## COC(=O)CS(=O)(=O)C[C@@]1(C)OOC2CC1CCC2(C)O (stereo not given in full)
[1]
  IC50: > 2500 nM

## C[C@@]12OC1CC1CC2OO[C@@]1(C)CS(=O)(=O)c1ccccc1 (stereo not given in full)
[1]
  IC50: 92 nM

## CCOC(=O)C(=O)OC1(C)CCC2CC1OO[C@]2(C)CS(=O)(=O)c1ccccc1 (stereo not given in full)
[1]
  IC50: 140 nM

## CC(=O)OC1(C)CCC2CC1OO[C@@]2(C)CS(=O)(=O)c1ccccc1 (stereo in doubt; 39a)
Mus musculus [3]
  ED50: 12.5 mg kg-1 5day-1
  ED90: 28 mg kg-1 5day-1
Mus musculus [5]
  ED50: 3.7 mg kg-1 5day-1
  ED90: 7.3 mg kg-1 5day-1
[1]
  IC50: 17 nM

## CC1(O)CCC2CC1OO[C@@]2(C)CS(=O)(=O)c1ccccc1 (stereo in doubt; 23a) [listing 1 of 2 here]
Mus musculus [5]
  ED50: >30 mg kg-1 5day-1
  ED90: >30 mg kg-1 5day-1
[1]
  IC50: 55 nM

## CC(=O)CC(=O)OC1(C)CCC2CC1OO[C@@]2(C)CS(=O)(=O)c1ccccc1 (stereo not given in full)
[1]
  IC50: 46 nM

## CC(=O)OC1(C)CCC2CC1OO[C@]2(C)CS(=O)(=O)c1ccccc1 (stereo in doubt; 45a)
[1]
  IC50: 20 nM

## C=C1CCC2CC1OO[C@@]2(C)CS(=O)(=O)c1ccccc1 (stereo not given in full)
[1]
  IC50: < 3220 nM

## CC(=O)OC1(C)CCC2CC1OO[C@]2(C)CS(=O)(=O)c1ccccc1 (stereo in doubt; 45c)
[1]
  IC50: 270 nM

## CC1(O)C2CC(C[C@H]1OC(=O)c1ccccc1)[C@@](C)(CS(=O)(=O)c1ccccc1)OO2 (stereo not given in full)
[1]
  IC50: 815 nM

## CC(=O)OC1(C)CCC2CC1OO[C@@]2(C)C[S+]([O-])c1ccccc1 (stereo not given in full)
[1]
  IC50: 62 nM and 54 nM

## CCOC(=O)C(=O)OC1(C)CCC2CC1OO[C@@]2(C)CS(=O)(=O)c1ccccc1 (stereo not given in full)
[1]
  IC50: 170 nM

## CCCCS(=O)(=O)C[C@@]1(C)OOC2CC1CC(OC(=O)c1ccccc1)C2(C)O (stereo not given in full)
[1]
  IC50: 500 nM

## CC1(O)CCC2CC1OO[C@@]2(C)CS(=O)(=O)c1ccc(F)cc1 (stereo not given in full)
[1]
  IC50: 49 nM

## CC1=CCC2CC1OO[C@@]2(C)CSc1ccccc1 (stereo not given in full)
[1]
  IC50: 940 nM

## CC1(O)CCC2CC1OO[C@@]2(C)CS(=O)(=O)c1ccccc1 (stereo in doubt; 26b)
[1]
  IC50: 95 nM

## CC1(O)CCC2CC1OO[C@]2(C)C[S+]([O-])c1ccccc1 (stereo not given in full)
[1]
  IC50: 820 nM

## CC1(O)CCC2CC1OO[C@]2(C)CS(=O)(=O)c1ccccc1 (stereo in doubt; 26a)
[1]
  IC50: 120 nM

## CC(=O)OC1(C)CCC2CC1OO[C@]2(C)CS(=O)(=O)c1ccccc1 (stereo in doubt; 39b)
[1]
  IC50: 17 nM

## CC1(OC(=O)COc2ccccc2)CCC2CC1OO[C@@]2(C)CS(=O)(=O)c1ccccc1 (stereo not given in full)
[1]
  IC50: 37 nM

## CC(=O)OC1(C)CCC2CC1OO[C@@]2(C)CS(=O)(=O)c1ccccc1 (stereo in doubt; 45d)
[1]
  IC50: 220 nM

## CCN(CC)CCCC(C)Nc1ccnc2cc(Cl)ccc12 (stereo not given) [CHLOROQUINE]
Mus musculus [3]
  ED50: 2.4 mg kg-1 5day-1
  ED90: 56 mg kg-1 5day-1
Mus musculus [4]
  ED50: 1.9 mg kg-1 5day-1
  ED90: 2.3 mg kg-1 5day-1
Mus musculus [5]
  ED50: 1 mg kg-1 5day-1
  ED90: 1.2 mg kg-1 5day-1

## CC1(OC(=O)C(=O)N(Cc2ccccc2)Cc2ccccc2)CCC2CC1OO[C@]2(C)CS(=O)(=O)c1ccccc1 (stereo not given in full)
[1]
  IC50: 81 nM

## CC1(O)CCC2CC1OO[C@@]2(C)CS(=O)(=O)c1ccccc1 (stereo in doubt; 23a) [listing 2 of 2 here]
Mus musculus [9]
  NA: Inactive at 30 mg/kg/day

## CC1=CCC2CC1OO[C@@]2(C)CS(=O)(=O)c1ccccc1 (stereo not given in full)
[1]
  IC50: 360 nM

## CC1(OCc2ccccc2)CCC2CC1OO[C@]2(C)CS(=O)(=O)c1ccccc1 (stereo not given in full)
Mus musculus [2]
  Dose: 380 mg/kg
Mus musculus [3]
  ED50: 1 mg kg-1 5day-1
  ED90: 3.1 mg kg-1 5day-1
Mus musculus [4]
  ED50: 4.2 mg kg-1 5day-1
  ED90: 23.5 mg kg-1 5day-1
Mus musculus [5]
  ED50: 0.43 mg kg-1 5day-1
  ED90: 1.3 mg kg-1 5day-1
[1]
  IC50: 9.4 nM

## COC(=O)CS(=O)(=O)C[C@]1(C)OOC2CC1CCC2(C)O (stereo not given in full)
[1]
  IC50: > 2500 nM

## C[C@@H]1C(=O)C[C@H]2C[C@@H]1OO[C@@]2(C)/C=C\c1ccc(C(F)(F)F)cc1C(F)(F)F [ARTEFLENE]
Mus musculus [4]
  ED50: 10.4 mg kg-1 5day-1
  ED90: 18 mg kg-1 5day-1
Mus musculus [5]
  ED50: 2.7 mg kg-1 5day-1
  ED90: 3.9 mg kg-1 5day-1
[1]
  IC50: 71 nM

## CO[C@H]1O[C@@H]2O[C@@]3(C)CC[C@H]4[C@H](C)CC[C@@H]([C@H]1C)[C@@]24OO3 [ARTEMETHER]
Mus musculus [4]
  ED50: 3.1 mg kg-1 5day-1
  ED90: 5 mg kg-1 5day-1
Mus musculus [5]
  ED50: 0.5 mg kg-1 5day-1
  ED90: 1.1 mg kg-1 5day-1
Mus musculus [10]
  No. of mice survived: 4
Mus musculus [11]
  No. of mice survived: 10

## CC(=O)OC1(C)CCC2CC1OO[C@]2(C)C[S+]([O-])c1ccccc1 (stereo not given in full)
[1]
  IC50: 40 nM and 14 nM
